# Tests used:
# HeLa [1] = test: Cytotoxic activity in human HeLa cells by sulforhodamine B assay; type: functional
# Method in brief: (§1)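 Cell lines grown in D-MEM with 10% (v/v) FBS, 100 U/mL penicillin G and 100 μg/mL streptomycin at 37 °C, 5% CO2, 95% humidity. Cytotoxicity was measured by the Skehan method. CC50 was taken as the concentration that reduces cell growth by 50%. Docetaxel served as positive control, and each test was run in triplicate.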
# SiHa [2] = test: Cytotoxic activity in human SiHa cells by sulforhodamine B assay; type: functional; method in brief: as §1
# MCF7 [3] = test: Cytotoxic activity in human MCF7 cells by sulforhodamine B assay; type: functional; method in brief: as §1
# MDA-MB-231 [4] = test: Cytotoxic activity in human MDA-MB-231 cells by sulforhodamine B assay; type: functional; method in brief: as §1
# DU-145 [5] = test: Cytotoxic activity in human DU145 cells by sulforhodamine B assay; type: functional; method in brief: as §1
# KB [6] = test: Cytotoxic activity in human KB cells by sulforhodamine B assay; type: functional; method in brief: as §1
# HEp-2 [7] = test: Cytotoxic activity in human Hep2 cells by sulforhodamine B assay; type: functional; method in brief: as §1
# [8] = Cytotoxic activity in African green monkey Vero cells by sulforhodamine B assay; type: cell-based; details: chlorocebus sabaeus
# Method in brief: (§2)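 Cells grown in D-MEM with 10% (v/v) FBS, 100 U/mL penicillin G and 100 μg/mL streptomycin, at 37 °C under 5% CO2 and 95% humidity. Cytotoxic and antiproliferative effects were measured by the sulforhodamine B method of Skehan et al. CC50 (cytotoxic) or IC50 (antiproliferative) is the concentration giving 50% growth reduction. Docetaxel was the positive control. Triplicate tests.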
# [9] = Cytotoxic activity in HEK293 cells by sulforhodamine B assay; type: cell-based; details: human; method in brief: as §2
# HeLa [10] = test: Antiproliferative activity in human HeLa cells by sulforhodamine B assay; type: functional, cell-based; method in brief: as §2
# SiHa [11] = test: Antiproliferative activity in human SiHa cells by sulforhodamine B assay; type: functional, cell-based; method in brief: as §2
# MCF7 [12] = test: Antiproliferative activity in human MCF7 cells by sulforhodamine B assay; type: functional, cell-based; method in brief: as §2
# MDA-MB-231 [13] = test: Antiproliferative activity in human MDA-MB-231 cells by sulforhodamine B assay; type: functional, cell-based; method in brief: as §2
# DU-145 [14] = test: Antiproliferative activity in human DU145 cells by sulforhodamine B assay; type: functional, cell-based; method in brief: as §2
# KB [15] = test: Antiproliferative activity in human KB cells by sulforhodamine B assay; type: functional, cell-based; method in brief: as §2
# HEp-2 [16] = test: Antiproliferative activity in human Hep2 cells by sulforhodamine B assay; type: functional, cell-based; method in brief: as §2
# Vero = test: Antiproliferative activity in African green monkey Vero cells by sulforhodamine B assay; type: cell-based; details: Chlorocebus sabaeus; method in brief: as §2
# HEK293 = test: Antiproliferative activity in HEK293 cells by sulforhodamine B assay; type: cell-based; details: Homo sapiens; method in brief: as §2
# [17] = Selectivity index, ratio of cytotoxic CC50 for African green monkey Vero cells to cytotoxic CC50 for human HeLa cells; type: toxicity; details: Vero cells versus HeLa cells, read-out: Selectivity Index
# Method in brief: (§3)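 Selectivity index for harmfulness to normal cells: the normal-cell (Vero or HEK293) CC50 or IC50 over the cancer-cell value from the same assay type. Each value is from sulforhodamine B growth-reduction tests done in triplicate in D-MEM/10% FBS at 37 °C, 5% CO2.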
# [18] = Selectivity index, ratio of cytotoxic CC50 for African green monkey Vero cells to cytotoxic CC50 for human SiHa cells; type: toxicity; details: Vero cells versus SiHa cells, read-out: Selectivity Index; method in brief: as §3
# [19] = Selectivity index, ratio of cytotoxic CC50 for African green monkey Vero cells to cytotoxic CC50 for human MCF7 cells; type: toxicity; details: Vero cells versus MCF7 cells, read-out: Selectivity Index; method in brief: as §3
# [20] = Selectivity index, ratio of antiproliferative IC50 for African green monkey Vero cells to antiproliferative IC50 for human HeLa cells; type: toxicity; details: Vero cells versus HeLa cells, read-out: Ratio IC50; method in brief: as §3
# [21] = Selectivity index, ratio of antiproliferative IC50 for African green monkey Vero cells to antiproliferative IC50 for human SiHa cells; type: toxicity; details: Vero cells versus SiHa cells, read-out: Ratio IC50; method in brief: as §3
# [22] = Selectivity index, ratio of antiproliferative IC50 for African green monkey Vero cells to antiproliferative IC50 for human MCF7 cells; type: toxicity; details: Vero cells versus MCF7 cells, read-out: Ratio IC50; method in brief: as §3
SMILES,CC50 (HeLa [1]) [µM],CC50 (SiHa [2]) [µM],CC50 (MCF7 [3]) [µM],CC50 (MDA-MB-231 [4]) [µM],CC50 (DU-145 [5]) [µM],CC50 (KB [6]) [µM],CC50 (HEp-2 [7]) [µM],CC50 [8] [µM],CC50 [9] [µM],IC50 (HeLa [10]) [µM],IC50 (SiHa [11]) [µM],IC50 (MCF7 [12]) [µM],IC50 (MDA-MB-231 [13]) [µM],IC50 (DU-145 [14]) [µM],IC50 (KB [15]) [µM],IC50 (HEp-2 [16]) [µM],IC50 (Vero) [µM],IC50 (HEK293) [µM],other results
C=C(C)[C@@H]1CC[C@]2(CO)CC[C@]3(C)[C@H](CC[C@@H]4[C@@]5(C)CCC(=O)C(C)(C)[C@@H]5CC[C@]43C)[C@@H]12 [BETULONE],136,197,> 500,136,102,> 500,> 500,> 500,> 500,> 500,> 500,> 500,> 500,> 500,> 500,> 500,> 500,> 500,–
C=C(C)[C@@H]1CC[C@]2(C(=O)O)CC[C@]3(C)[C@H](CC[C@@H]4[C@@]5(C)CCC(=O)C(C)(C)[C@@H]5CC[C@]43C)[C@@H]12 [BETUNOLIC ACID],> 500,117,> 500,60.9,139,> 500,> 500,> 500,> 500,> 500,> 500,> 500,> 500,> 500,> 500,> 500,> 500,> 500,–
C=C(C)[C@@H]1CC[C@]2(C(=O)O)CC[C@]3(C)[C@H](CC[C@@H]4[C@@]5(C)CC[C@@H](O)C(C)(C)[C@@H]5CC[C@]43C)[C@@H]12 [EPIBETULINIC ACID],118,113,154,> 500,> 500,> 500,> 500,107,> 500,91.8,117,91.6,> 500,> 500,> 500,> 500,117,> 500,selectivity ratio [17]: 0.9; selectivity ratio [18]: 0.9; selectivity ratio [19]: 0.7; selectivity ratio [20]: 1.3; selectivity ratio [21]: 1; selectivity ratio [22]: 1.2
C=C(C)[C@@H]1CC[C@]2(C)CC[C@]3(C)[C@H](CC[C@@H]4[C@@]5(C)CCC(=O)C(C)(C)[C@@H]5CC[C@]43C)[C@@H]12 [LUPENONE],> 500,> 500,> 500,> 500,> 500,> 500,> 500,> 500,> 500,> 500,> 500,> 500,> 500,> 500,> 500,> 500,> 500,> 500,–
CC1(C)CC[C@]2(C(=O)O)CC[C@]3(C)C(=CC[C@@H]4[C@@]5(C)CC[C@H](O)C(C)(C)[C@@H]5CC[C@]43C)[C@@H]2C1 [OLEANOLIC_ACID],> 500,109,> 500,106,65.6,> 500,> 500,> 500,> 500,204,110,> 500,134,124,> 500,> 500,> 500,> 500,–

# Reference: ChEMBL document CHEMBL4130545, “Lupane-Type Triterpenes of Phoradendron vernicosum” (J Nat Prod, 2017)
